Entries after “also recorded” stand apart in the source; their conditions may differ.
How the values were obtained:
[1] = system: HIV-1BaL virions; test: sulfhydryl reagent treat/wash viral infection assay; type: cell-based; settings: HOS cells
[2] = system: HIV-1BaL pseudovirus; test: single-round pseudoviral infection luciferase reporter assay; type: cell-based; settings: for inhibition of pseudotyped HIV-1BaL infection by sulfhydryl reagent: reagent not removed
[3] = system: pseudotyped HIV-1BaL virus; test: virolysis assay; settings: HIV-1BaL pseudotyped virions
[4] = system: HIV-1BaL pseudovirus; test: 2G12 mechanism of action infection assay; type: cell-based; settings: ligand added after virus bound to cells at 4 °C
How it was run: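 HIV-1BaL.01 Env pseudovirus (pNL4-3.Luc+ R− E− backbone, made in HEK-293T, iodixanol-gradient purified) bound to prechilled HOS.T4.R5 cells (preseeded 24 h, 8000/well) 4 h at 4 °C. Cells washed twice cold, then exposed to serially diluted test antibody for 30 min steps at 4 °C and 23 °C, then 24 h at 37 °C. Medium wash; lysis at 48 h; luciferase (1 mM D-luciferin). Enfuvirtide control wells; triplicate; infection relative to virus without inhibitor.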

[5] = system: pseudotyped HIV-1BaL virions; test: protein inhibition of virolysis; settings: with 10 μM 1, 14 μM 2 or 50 μM 8 (EC80)

| Molecule | virus infectivity after reagent treatment and removal [1] | inhibition of pseudotyped HIV-1BaL infection by sulfhydryl reagent [2] | also measured |
| --- | --- | --- | --- |
| O[C@@H](CS)[C@@H](O)CS (racemic) [DTT, dithiothreitol] | did not cause significant dose-dependent reduction | inhibit | – |
| CC[C@H](C)[C@H](NC(=O)[C@@H](N)CCCNC(=N)N)C(=O)N[C@@H](CC(N)=O)C(=O)N[C@@H](CC(N)=O)C(=O)N[C@H](C(=O)N1C[C@@H](n2cc([C]34[CH]5[CH]6[CH]7[CH]3[Fe]6754389%10[CH]4[CH]3[CH]8[CH]9[CH]4%10)nn2)C[C@H]1C(=O)N[C@@H](Cc1c[nH]c2ccccc12)C(=O)N[C@@H](CO)C(=O)N[C@@H](CCC(=O)O)C(=O)N[C@@H](C)C(=O)N[C@@H](CCSC)C(=O)N[C@@H](CCSC)C(=O)NCCC(=O)N[C@@H](CCC(N)=O)C(=O)NCCC(=O)N[C@@H](CSC1CC(=O)N(CCC(=O)NCCCOCCOCCOCCCNC(=O)CCN2C(=O)CC(SC[C@H](NC(=O)CCNC(=O)[C@H](CCC(N)=O)NC(=O)CCNC(=O)[C@H](CCSC)NC(=O)[C@H](CCSC)NC(=O)[C@H](C)NC(=O)[C@H](CCC(=O)O)NC(=O)[C@H](CO)NC(=O)[C@H](Cc3c[nH]c4ccccc34)NC(=O)[C@@H]3C[C@H](n4cc([C]56[CH]7[CH]8[CH]9[CH]5[Fe]89765%10%11%12[CH]6[CH]5[CH]%10[CH]%11[CH]6%12)nn4)CN3C(=O)[C@@H](NC(=O)[C@H](CC(N)=O)NC(=O)[C@H](CC(N)=O)NC(=O)[C@@H](NC(=O)[C@@H](N)CCCNC(=N)N)[C@@H](C)CC)[C@@H](C)CC)C(N)=O)C2=O)C1=O)C(N)=O)[C@@H](C)CC (stereo partly drawn) [1a] | – | – | inhibition of HIV-1 infection (in words) ([2]; HIV-1BaL pseudotyped virions): powerful inhibitor of HIV-1 infection, comparable to 1; p24 release (in words) [3]: did not induce p24 release |
| NC(=O)CI [IAAm, iodoacetamide] | – | inhibit | – |
| O=C(O)CCP(CCC(=O)O)CCC(=O)O [TCEP, tris(2-carboxyethyl)phosphine] | did not cause significant dose-dependent reduction | inhibit | – |
| enfuvirtide [T20] | – | – | infection with six-helix bundle formation delayed by low temperature [4]: blocked infection |
| cyanovirin-N: lectin that binds high-mannose glycans in the gp120 outer domain (protein, UniProt P81180 1-101, looked up) Cyanovirin-N: LGKFSQTCYNSAIQGSVLTSTCERTNGGYNTSSIDLNSVIENVDGSLKWQPSNFIETCRNTQLAGSSELAAECKTRAQQFVSTKINLDDHIANIDGTLKYE | – | – | inhibition of PTT-induced p24 release by protein ligand [5]: did not inhibit p24 release; also recorded: no inhibition of p24 release |

— article PMC4836388 (ACS chemical biology, 2015)
